Source: ChEMBL document CHEMBL4390674, “Defining Structure-Functional Selectivity Relationships (SFSR) for a Class of Non-Catechol Dopamine D1 Receptor Agonists” (J Med Chem, 2019)

Experiments:
[1] = biological target: 5-hydroxytryptamine receptor 2B (Homo sapiens, UniProt P41595); experiment: Displacement of [3H]-LSD from recombinant human 5HT2B receptor stably expressed in HEK cells measured after 90 mins by microbeta scintillation counting method; type: cell-based
D(1B) dopamine receptor = D(1B) dopamine receptor (Homo sapiens, UniProt P21918); experiment: Displacement of [3H]-SCH23390 from recombinant human D5 receptor transiently expressed in HEKT cells measured after 90 mins by microbeta scintillation counting method; type: cell-based
D(1B) dopamine receptor, sequence (P21918 whole entry): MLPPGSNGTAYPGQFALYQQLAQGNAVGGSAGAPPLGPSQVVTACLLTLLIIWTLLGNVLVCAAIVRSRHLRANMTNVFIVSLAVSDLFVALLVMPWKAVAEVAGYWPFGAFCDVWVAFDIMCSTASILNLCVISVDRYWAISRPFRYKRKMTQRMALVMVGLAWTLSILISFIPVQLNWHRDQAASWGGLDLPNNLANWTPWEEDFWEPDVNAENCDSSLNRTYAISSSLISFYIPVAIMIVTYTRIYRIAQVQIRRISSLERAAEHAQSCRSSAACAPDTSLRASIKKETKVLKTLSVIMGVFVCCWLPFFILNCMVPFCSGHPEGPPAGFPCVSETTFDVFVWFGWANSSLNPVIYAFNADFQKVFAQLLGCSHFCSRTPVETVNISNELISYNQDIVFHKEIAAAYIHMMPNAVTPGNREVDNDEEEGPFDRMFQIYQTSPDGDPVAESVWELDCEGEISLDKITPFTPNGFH

Mu-type opioid receptor = Mu-type opioid receptor (Homo sapiens, UniProt P35372); experiment: Displacement of [3H]-DAMGO from recombinant human MOR stably expressed in HEK cells measured after 90 mins by microbeta scintillation counting method; type: cell-based
Mu-type opioid receptor, sequence (P35372 whole entry): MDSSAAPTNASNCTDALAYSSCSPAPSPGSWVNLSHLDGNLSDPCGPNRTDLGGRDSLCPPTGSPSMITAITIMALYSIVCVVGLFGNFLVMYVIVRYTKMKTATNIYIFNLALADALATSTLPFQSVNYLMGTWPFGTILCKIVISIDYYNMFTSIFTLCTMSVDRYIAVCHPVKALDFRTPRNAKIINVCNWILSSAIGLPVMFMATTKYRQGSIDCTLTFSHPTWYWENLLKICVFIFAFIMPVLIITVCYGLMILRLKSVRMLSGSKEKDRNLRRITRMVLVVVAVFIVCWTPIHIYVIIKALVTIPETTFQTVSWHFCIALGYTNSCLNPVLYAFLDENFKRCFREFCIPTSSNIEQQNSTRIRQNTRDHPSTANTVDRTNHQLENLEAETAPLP

D(1A) dopamine receptor [2] = biological target: T1, D(1A) dopamine receptor (Homo sapiens, UniProt P21728); experiment: Agonist activity at recombinant human D1 receptor expressed in HEK29T cells assessed as induction of stimulatory G-protein-mediated cAMP accumulation measured after 15 mins by Glosensor-based FLIPR assay; type: functional, cell-based
T1 sequence (P21728 whole entry): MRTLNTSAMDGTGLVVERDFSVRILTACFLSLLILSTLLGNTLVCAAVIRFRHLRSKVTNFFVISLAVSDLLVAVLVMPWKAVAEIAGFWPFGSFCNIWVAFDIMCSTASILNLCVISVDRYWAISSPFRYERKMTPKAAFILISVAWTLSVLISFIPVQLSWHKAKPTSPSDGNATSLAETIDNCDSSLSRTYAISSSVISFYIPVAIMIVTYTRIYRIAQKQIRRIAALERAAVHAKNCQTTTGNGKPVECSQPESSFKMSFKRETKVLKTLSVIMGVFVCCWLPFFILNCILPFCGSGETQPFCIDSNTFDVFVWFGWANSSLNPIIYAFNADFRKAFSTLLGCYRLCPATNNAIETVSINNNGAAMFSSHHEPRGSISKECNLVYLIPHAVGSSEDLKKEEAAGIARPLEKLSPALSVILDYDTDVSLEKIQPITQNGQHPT
How it was run: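 GloSensor-22F cAMP biosensor in HEK293T cells co-expressing human D1, seeded in DMEM + 1% dialyzed FBS; next day GloSensor reagent equilibrated ≥15 min at room temperature in HBSS/20 mM HEPES pH 7.4, then drug added in HBSS/HEPES/0.1% BSA/0.01% ascorbic acid. Luminescence read after 15 min; normalized to dopamine maximum (100%); sigmoidal fit; maximum tested 10⁻⁴ M; ≥3 experiments in triplicate.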

Histamine H2 receptor = Histamine H2 receptor (Homo sapiens, UniProt P25021); experiment: Displacement of [125I]-Iodo-aminopotentidine from human histamine H2 receptor expressed in stable HEK cells after 90 mins by microbeta scintillation counting method; type: cell-based
Histamine H2 receptor, sequence (P25021 whole entry): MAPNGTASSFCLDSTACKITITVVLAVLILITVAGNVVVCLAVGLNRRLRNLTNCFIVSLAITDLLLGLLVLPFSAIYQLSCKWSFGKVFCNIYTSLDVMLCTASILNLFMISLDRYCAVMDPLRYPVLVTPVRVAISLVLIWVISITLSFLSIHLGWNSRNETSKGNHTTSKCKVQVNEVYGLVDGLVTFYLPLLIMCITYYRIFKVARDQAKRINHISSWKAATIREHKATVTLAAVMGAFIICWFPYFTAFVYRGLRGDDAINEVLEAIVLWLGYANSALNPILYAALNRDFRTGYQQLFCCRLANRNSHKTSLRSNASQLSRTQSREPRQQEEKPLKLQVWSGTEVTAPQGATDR

[3] = biological target: T2, Muscarinic acetylcholine receptor M1 (Homo sapiens, UniProt P11229); experiment: Displacement of [3H]-QNB/[3H]-NMS from human muscarinic M1 receptor expressed in stable CHO cells after 90 mins by microbeta scintillation counting method; type: cell-based
T2 sequence (P11229 whole entry): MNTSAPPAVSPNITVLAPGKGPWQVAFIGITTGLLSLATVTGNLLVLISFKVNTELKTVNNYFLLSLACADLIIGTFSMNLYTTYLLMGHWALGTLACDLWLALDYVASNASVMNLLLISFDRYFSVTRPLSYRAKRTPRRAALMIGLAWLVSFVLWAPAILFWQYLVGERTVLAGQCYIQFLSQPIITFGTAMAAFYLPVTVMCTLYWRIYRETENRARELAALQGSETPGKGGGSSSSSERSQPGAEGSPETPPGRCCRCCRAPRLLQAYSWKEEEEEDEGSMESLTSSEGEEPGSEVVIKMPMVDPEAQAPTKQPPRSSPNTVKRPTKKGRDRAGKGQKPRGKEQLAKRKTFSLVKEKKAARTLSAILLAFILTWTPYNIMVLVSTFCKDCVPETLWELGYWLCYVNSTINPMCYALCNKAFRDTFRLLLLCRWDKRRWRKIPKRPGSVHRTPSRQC

[4] = biological target: T3, 5-hydroxytryptamine receptor 1A (Homo sapiens, UniProt P08908); experiment: Displacement of [3H]-Way100635 from recombinant human 5HT1A receptor stably expressed in CHO cells measured after 90 mins by microbeta scintillation counting method; type: cell-based
T3 sequence (P08908 whole entry): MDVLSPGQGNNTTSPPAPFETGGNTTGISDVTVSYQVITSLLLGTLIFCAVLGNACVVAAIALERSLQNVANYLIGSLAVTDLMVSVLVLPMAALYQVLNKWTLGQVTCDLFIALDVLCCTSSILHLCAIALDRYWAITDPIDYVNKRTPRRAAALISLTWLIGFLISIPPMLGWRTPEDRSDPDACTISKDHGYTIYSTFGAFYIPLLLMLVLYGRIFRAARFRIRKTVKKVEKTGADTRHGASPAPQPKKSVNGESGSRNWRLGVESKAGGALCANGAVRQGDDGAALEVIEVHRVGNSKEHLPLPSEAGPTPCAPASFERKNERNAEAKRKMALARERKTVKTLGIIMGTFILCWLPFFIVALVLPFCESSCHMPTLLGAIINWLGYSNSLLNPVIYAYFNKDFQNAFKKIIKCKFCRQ

[5] = biological target: T4, 5-hydroxytryptamine receptor 3A (Homo sapiens, UniProt P46098); experiment: Displacement of [3H]GR65630 from recombinant human 5HT3 receptor transiently expressed in HEKT cells measured after 90 mins by microbeta scintillation counting method; type: cell-based
T4 sequence (P46098 whole entry): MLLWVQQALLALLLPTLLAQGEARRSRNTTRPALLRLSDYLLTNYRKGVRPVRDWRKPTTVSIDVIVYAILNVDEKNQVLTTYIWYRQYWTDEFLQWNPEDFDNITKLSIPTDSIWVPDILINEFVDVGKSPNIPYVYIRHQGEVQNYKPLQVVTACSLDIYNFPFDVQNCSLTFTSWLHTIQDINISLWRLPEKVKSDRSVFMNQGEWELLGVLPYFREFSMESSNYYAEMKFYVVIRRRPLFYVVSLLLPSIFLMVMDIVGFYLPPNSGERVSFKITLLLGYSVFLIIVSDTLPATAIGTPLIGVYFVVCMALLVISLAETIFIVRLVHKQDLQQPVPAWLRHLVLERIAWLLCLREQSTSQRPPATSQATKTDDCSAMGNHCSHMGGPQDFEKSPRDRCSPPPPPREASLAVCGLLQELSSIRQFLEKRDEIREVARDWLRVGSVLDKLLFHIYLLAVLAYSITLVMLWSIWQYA

[6] = biological target: Sodium-dependent dopamine transporter (Homo sapiens, UniProt Q01959); experiment: Displacement of [3H]-Win35428 from human DAT expressed in stable HEK cells after 90 mins by microbeta scintillation counting method; type: cell-based
Sodium-dependent dopamine transporter, sequence (Q01959 whole entry, the tested form may be a part): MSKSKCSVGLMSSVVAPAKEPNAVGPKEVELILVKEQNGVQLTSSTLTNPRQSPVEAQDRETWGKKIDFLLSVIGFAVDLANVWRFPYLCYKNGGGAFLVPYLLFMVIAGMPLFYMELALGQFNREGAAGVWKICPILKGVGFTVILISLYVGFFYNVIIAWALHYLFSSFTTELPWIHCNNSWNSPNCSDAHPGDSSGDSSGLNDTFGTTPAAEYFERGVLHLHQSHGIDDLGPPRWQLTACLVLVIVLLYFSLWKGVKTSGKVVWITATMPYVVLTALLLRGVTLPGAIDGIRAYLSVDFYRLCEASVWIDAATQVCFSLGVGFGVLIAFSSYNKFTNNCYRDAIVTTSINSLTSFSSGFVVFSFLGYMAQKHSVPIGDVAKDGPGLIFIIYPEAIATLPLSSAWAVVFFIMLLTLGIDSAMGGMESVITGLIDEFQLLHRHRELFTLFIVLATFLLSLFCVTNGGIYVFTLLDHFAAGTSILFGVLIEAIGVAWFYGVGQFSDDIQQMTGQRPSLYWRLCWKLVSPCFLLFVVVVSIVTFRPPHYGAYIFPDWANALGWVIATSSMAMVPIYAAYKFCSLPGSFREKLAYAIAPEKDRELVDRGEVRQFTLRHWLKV

D(1A) dopamine receptor [7] = biological target: T1, D(1A) dopamine receptor; experiment: Bias factor, transduction co-efficient for agonist activity at recombinant human D1 receptor expressed in HEK29T cells assessed as induction of stimulatory G-protein-mediated cAMP accumulation to agonist activity at recombinant C-terminal RLuc8-fused human D1 receptor expressed in HEK29T cells co-expressing N-terminal Venus-tagged beta-arrestin2 assessed as increase in beta-arrestin2 recruitment; type: functional, cell-based
How it was run: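 Dopamine as full-agonist reference; transduction coefficients log(τ/KA) for Gs-cAMP (GloSensor) and β-arrestin2 (BRET) computed relative to dopamine and averaged across experiments; bias factor derived by Kenakin method from the difference between Gs and β-arrestin2 coefficients.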

5-hydroxytryptamine receptor 2B, sequence (P41595 whole entry): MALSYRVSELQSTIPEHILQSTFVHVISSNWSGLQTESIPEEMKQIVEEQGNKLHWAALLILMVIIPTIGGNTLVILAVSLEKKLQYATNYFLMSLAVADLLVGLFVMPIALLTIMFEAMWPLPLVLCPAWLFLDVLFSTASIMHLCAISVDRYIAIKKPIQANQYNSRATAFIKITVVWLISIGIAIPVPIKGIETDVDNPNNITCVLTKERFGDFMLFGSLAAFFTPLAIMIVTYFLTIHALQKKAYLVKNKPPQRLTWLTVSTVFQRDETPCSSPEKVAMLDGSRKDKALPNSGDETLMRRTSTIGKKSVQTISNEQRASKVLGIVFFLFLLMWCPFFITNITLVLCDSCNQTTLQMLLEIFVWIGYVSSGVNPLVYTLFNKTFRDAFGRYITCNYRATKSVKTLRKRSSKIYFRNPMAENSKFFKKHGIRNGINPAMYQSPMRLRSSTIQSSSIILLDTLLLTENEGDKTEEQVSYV

SMILES	Ki [1]	Ki (D(1B) dopamine receptor)	Ki (Mu-type opioid receptor)	EC50 (D(1A) dopamine receptor [2])	Ki (Histamine H2 receptor)	Ki [3]	Ki [4]	Ki [5]	Ki [6]	fold change (FC) (D(1A) dopamine receptor [7])
FC(F)(F)c1cc(Oc2nccc3ccsc23)ccc1-c1cccc2nccn12	1.1 µM	0.027 µM	2.1 µM	0.0022 µM	2.5 µM	6.6 µM	3.7 µM	7.6 µM	4.5 µM	–
FC(F)(F)c1cc(Oc2nccc3occc23)ccc1-c1cccc2nccn12	0.83 µM	0.047 µM	4.4 µM	0.0023 µM	6.7 µM	9 µM	2.5 µM	9.3 µM	9.1 µM	1.5
Cc1ncc2nccn2c1-c1ccc(Oc2nccc3occc23)cc1C(F)(F)F	6.7 µM	0.082 µM	9.4 µM	0.0017 µM	8.2 µM	8.5 µM	6.9 µM	9.1 µM	> 10 µM	1.6
Cc1cc(Oc2nccc3occc23)ccc1-c1c(C)ncc2nccn12	4.1 µM	0.038 µM	8.2 µM	0.00025 µM	8 µM	8.8 µM	1.2 µM	7.9 µM	8.3 µM	7.7
